Laboratory results published in ChEMBL document CHEMBL1781947, “Structure-activity studies on the nociceptin/orphanin FQ receptor antagonist 1-benzyl-N-{3-[spiroisobenzofuran-1(3H),4'-piperidin-1-yl]propyl} pyrrolidine-2-carboxamide” (Bioorg Med Chem, 2009).
The source made the active and inactive calls.

What was measured:
[1] = target: T1, Nociceptin receptor (Homo sapiens, UniProt P41146); experiment: Displacement of [3H]N/OFQ from human recombinant NOP receptor expressed in CHO cells; assay type: cell-based
T1 sequence (P41146 whole entry): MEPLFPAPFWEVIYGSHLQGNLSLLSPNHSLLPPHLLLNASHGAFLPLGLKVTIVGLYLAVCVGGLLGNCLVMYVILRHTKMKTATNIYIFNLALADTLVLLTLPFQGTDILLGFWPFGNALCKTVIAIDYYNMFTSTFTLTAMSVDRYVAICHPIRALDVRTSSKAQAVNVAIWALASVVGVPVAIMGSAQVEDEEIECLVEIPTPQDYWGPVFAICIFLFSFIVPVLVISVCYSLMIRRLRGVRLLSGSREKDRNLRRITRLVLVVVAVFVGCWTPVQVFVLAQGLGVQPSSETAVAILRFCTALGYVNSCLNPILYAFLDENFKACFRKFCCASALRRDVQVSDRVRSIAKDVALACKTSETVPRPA
In short: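 Membranes from CHO cells expressing human NOP, prepared in 50 mM Tris-HCl, 5 mM Mg2+ pH 7.4. Incubation: 5 µg protein, ~200 pM [3H]N/OFQ, 10 µM peptidase inhibitors (amastatin, bestatin, captopril, phosphoramidon), 0.5% BSA, increasing competitor concentrations, 1 h at room temperature. Nonspecific binding defined with 1 µM unlabeled N/OFQ. Filtration onto 0.5% PEI-soaked GF/B filters; pKi reported.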

[2] = target: Nociceptin receptor (Mus musculus, UniProt P35377); experiment: Antagonist activity at nociceptin receptor in Swiss mouse vas deferens assessed as inhibition of electrically evoked twitches; assay type: functional, tissue-based; conditions: read-out: pA2 (converted)
Nociceptin receptor (Mus musculus, UniProt P35377), sequence (P35377 whole entry): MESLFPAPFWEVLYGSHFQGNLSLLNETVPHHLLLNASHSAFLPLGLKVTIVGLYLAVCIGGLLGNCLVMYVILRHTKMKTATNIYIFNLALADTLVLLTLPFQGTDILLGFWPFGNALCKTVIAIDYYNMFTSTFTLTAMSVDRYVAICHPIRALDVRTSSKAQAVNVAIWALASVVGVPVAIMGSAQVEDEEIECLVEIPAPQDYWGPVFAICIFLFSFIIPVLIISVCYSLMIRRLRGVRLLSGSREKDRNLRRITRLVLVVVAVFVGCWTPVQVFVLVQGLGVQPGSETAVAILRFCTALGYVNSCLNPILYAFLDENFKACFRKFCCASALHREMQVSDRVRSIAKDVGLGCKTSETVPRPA
In short: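 Vas deferens from male Swiss mice (30–35 g), field-stimulated with supramaximal 1 ms pulses at 0.05 Hz. Twitches recorded isotonically after 60 min equilibration. Cumulative N/OFQ curves run in 0.5 log steps, without or with antagonist pre-incubated 15 min. pA2 from Schild analysis. At least four experiments.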

[3] = tested on: Mus musculus; experiment: Effect on N/OFQ-induced pronociciceptive activity in Swiss albino mouse at 10 mg/kg, ip administered 30 mins before 1 nmol, icv N/OFQ challenge by tail withdrawal latency test; assay type: functional, organism-based; design: dose 10 mg/kg
In short: (§1)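 Male Swiss albino mice (25–30 g), distal half of the tail dipped in 48 °C water, 20 s cutoff, observer blind to treatment. Test agent 10 mg/kg ip in 2% DMSO/10% encapsin, 30 min before 1 nmol N/OFQ or saline given icv (2 µl) or i.t. (5 µl). Latency read before and 5, 15, 30 and 60 min after injection. Four mice per group, repeated four times (n=16).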

[4] = tested on: Mus musculus; experiment: Effect on N/OFQ-induced antinociceptive activity in Swiss albino mouse at 10 mg/kg, ip administered 30 mins before 1 nmol, it N/OFQ challenge by tail withdrawal latency test; assay type: functional, organism-based; design: dose 10 mg/kg; in short: as §1
[5] = target: T1, Nociceptin receptor; experiment: Antagonist activity at human recombinant NOP expressed in expressed on CHO cells co-expressing Galphaqi5 chimeric protein assessed as inhibition of NOPN/OFQ-stimulated calcium mobilization; assay type: functional, cell-based
In short: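 CHO cells stably co-expressing hNOP and Gαqi5, 40,000 cells/well, loaded 24 h later with Fluo-4 AM 3 µM, probenecid 2.5 mM, pluronic 0.01% for 30 min at 37 °C. Assay buffer HBSS/20 mM HEPES with probenecid and Brilliant Black. Fluorescence read at room temperature. Antagonist inhibition of 10 nM N/OFQ response. pKb derived from IC50 via the Kb equation. Four experiments in duplicate.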

[6] = target: T2, Kappa-type opioid receptor (Homo sapiens, UniProt P41145); experiment: Displacement of [3H]DPN from human recombinant kappa-type opioid receptor expressed in CHO cell membranes; assay type: cell-based
T2 sequence (P41145 whole entry): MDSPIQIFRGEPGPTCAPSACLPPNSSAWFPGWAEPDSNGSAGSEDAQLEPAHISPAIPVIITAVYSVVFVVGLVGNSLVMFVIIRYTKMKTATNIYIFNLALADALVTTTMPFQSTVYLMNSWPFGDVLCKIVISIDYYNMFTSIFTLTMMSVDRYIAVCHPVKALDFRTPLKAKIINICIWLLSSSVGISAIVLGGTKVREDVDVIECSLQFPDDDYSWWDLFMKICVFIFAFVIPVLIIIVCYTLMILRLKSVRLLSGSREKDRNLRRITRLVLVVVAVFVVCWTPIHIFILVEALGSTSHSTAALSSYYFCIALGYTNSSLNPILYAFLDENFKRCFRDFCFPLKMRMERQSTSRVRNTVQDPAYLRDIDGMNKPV

[7] = target: T3, Mu-type opioid receptor (Homo sapiens, UniProt P35372); experiment: Displacement of [3H]DPN from human recombinant mu-type opioid receptor expressed in CHO cell membranes; assay type: cell-based
T3 sequence (P35372 whole entry): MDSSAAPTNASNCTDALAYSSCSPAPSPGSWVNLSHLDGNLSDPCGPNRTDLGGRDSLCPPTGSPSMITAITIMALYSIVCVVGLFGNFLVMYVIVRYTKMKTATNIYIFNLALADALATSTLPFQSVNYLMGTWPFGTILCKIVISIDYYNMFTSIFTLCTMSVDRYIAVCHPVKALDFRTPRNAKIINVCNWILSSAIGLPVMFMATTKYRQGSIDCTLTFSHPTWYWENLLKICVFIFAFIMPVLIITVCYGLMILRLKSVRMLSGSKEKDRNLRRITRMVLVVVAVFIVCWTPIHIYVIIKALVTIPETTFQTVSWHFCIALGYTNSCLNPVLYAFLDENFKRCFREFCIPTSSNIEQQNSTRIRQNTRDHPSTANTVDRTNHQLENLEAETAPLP

[8] = target: T3, Mu-type opioid receptor; conditions: CHO
[9] = target: T1, Nociceptin receptor; experiment: Antagonist activity at human recombinant NOP expressed in CHO cells by [35S]GTPgammaS binding assay; assay type: functional, cell-based; conditions: read-out: pA2 (converted)
In short: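 Membranes from CHO cells stably expressing human NOP, prepared in 50 mM Tris-HCl, 0.2 mM EGTA pH 7.4; 20 µg protein with MgCl2 1 mM, NaCl 100 mM, bacitracin 0.15 mM, peptidase inhibitors, GDP 100 µM, ~150 pM [35S]GTPγS. Antagonist preincubated 15 min at 30 °C, then N/OFQ concentration-response 1 h at 30 °C; filtration without PEI. pA2 from Schild analysis.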

[10] = target: Nociceptin receptor (Cavia porcellus) (UniProt P47748); conditions: Albino, Ileum
Nociceptin receptor (Cavia porcellus), sequence (P47748 whole entry): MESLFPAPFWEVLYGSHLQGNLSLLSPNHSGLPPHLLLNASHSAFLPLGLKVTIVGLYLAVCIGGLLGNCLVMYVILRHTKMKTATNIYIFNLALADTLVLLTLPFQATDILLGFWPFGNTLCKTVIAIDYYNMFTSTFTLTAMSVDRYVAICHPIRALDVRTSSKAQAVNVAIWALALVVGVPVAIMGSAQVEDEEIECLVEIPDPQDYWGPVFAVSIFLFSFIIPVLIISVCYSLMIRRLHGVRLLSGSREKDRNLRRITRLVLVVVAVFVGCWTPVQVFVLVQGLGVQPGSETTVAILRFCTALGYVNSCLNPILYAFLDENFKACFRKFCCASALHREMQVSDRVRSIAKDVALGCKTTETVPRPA

[11] = target: T4, Delta-type opioid receptor (Homo sapiens, UniProt P41143); experiment: Displacement of [3H]DPN from human recombinant delta-type opioid receptor expressed in CHO cell membranes
T4 sequence (P41143 whole entry): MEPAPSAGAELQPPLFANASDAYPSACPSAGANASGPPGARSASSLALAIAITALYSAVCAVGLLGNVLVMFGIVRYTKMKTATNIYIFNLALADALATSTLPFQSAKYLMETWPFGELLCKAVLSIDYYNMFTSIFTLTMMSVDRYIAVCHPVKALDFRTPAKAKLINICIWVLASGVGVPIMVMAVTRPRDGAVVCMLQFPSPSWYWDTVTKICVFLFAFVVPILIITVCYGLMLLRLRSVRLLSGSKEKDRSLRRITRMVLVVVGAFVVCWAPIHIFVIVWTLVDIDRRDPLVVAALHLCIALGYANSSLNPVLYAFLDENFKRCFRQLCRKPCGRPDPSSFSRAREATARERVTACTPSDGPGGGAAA
In short: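 CHO membranes expressing human DOP (25 µg protein) incubated 1 h at room temperature in 50 mM Tris-HCl pH 7.4, 0.5% BSA, ~0.7 nM [3H]diprenorphine with increasing test concentrations. Filtration through PEI-soaked GF/B filters, scintillation counting. Four separate experiments.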

[12] = target: Nociceptin receptor (Rattus norvegicus) (UniProt P35370); conditions: Sprague-Dawley, Vas deferens
Nociceptin receptor (Rattus norvegicus), sequence (P35370 whole entry): as the sequence (P35377 whole entry) above, with F9Y, A335S counted along it

[13] = target: T4, Delta-type opioid receptor; conditions: CHO
[14] = target: T2, Kappa-type opioid receptor; conditions: CHO
[15] = tested on: Mus musculus; experiment: Effect on N/OFQ-induced antinociceptive activity in Swiss albino mouse at 1 mg/kg, ip administered 30 mins before 1 nmol, it N/OFQ challenge by tail withdrawal latency test; assay type: functional, organism-based; design: dose 1 mg/kg
[16] = tested on: Mus musculus; experiment: Effect on N/OFQ-induced pronociciceptive activity in Swiss albino mouse at 1 mg/kg, ip administered 30 mins before 1 nmol, icv N/OFQ challenge by tail withdrawal latency test; assay type: functional, organism-based; design: dose 1 mg/kg

Structure (SMILES): O=C(OCCCN1CCC2(CC1)OCc1ccccc12)[C@H]1CCCN1Cc1ccccc1
- Ki [1]: 107 nM

Structure (SMILES): O=C(NCCCN1CCC2(CC1)OCc1ccccc12)[C@H]1CCCN1Cc1ccccc1
- Ki [1]: 0.24 nM
- Kb [2]: 5.75 nM
- Activity [3]: Active
- Activity [4]: Active
- pKb [5]: 9.03

Structure (SMILES): CN(CCCN1CCC2(CC1)OCc1ccccc12)C(=O)[C@H]1CCCN1Cc1ccccc1
- Ki [1]: 1150 nM

Structure (SMILES): N[C@H](Cc1ccccc1)C(=O)NCCCN1CCC2(CC1)OCc1ccccc12
- Ki [1]: 58.9 nM

Structure (SMILES): N[C@@H](Cc1ccccc1)C(=O)NCCCN1CCC2(CC1)OCc1ccccc12
- Ki [1]: 58.9 nM

Structure (SMILES): O=C(NCCCN1CCC(c2c(Cl)cccc2Cl)CC1)[C@@H]1CCCN1Cc1ccccc1
- Ki [1]: 83.2 nM

Structure (SMILES): c1ccc(CN2CCC[C@@H]2CNCCCN2CCC3(CC2)OCc2ccccc23)cc1
- Ki [1]: 49 nM

Structure (SMILES): O=C(NCCCN1CCC(c2c(Cl)cccc2Cl)CC1)[C@H]1CCCN1Cc1ccccc1
- Ki [6]: 316 nM
- Ki [1]: 0.724 nM
- Kb [2]: 10 nM
- Ki [7]: 191 nM
- pKb [8]: 6.11
- Kb [9]: 0.123 nM
- pKb [10]: 8.84
- Ki [11]: > 1000 nM
- Activity [3]: inactive
- pKb [12]: 8.06
- Activity [4]: inactive
- pKb [5]: 8.47
- pKb [13]: < 6
- pKb [14]: < 6

Structure (SMILES): O=C(CNCc1ccccc1)NCCCN1CCC2(CC1)OCc1ccccc12
- Ki [1]: 60.3 nM

Structure (SMILES): Cc1cccc2c1CC[C@H](CN1CCC(c3c(Cl)cccc3Cl)CC1)C[C@@H]2O
- Activity [15]: Active
- Activity [16]: Active

Structure (SMILES): C(=C[C@H]1CCCN1Cc1ccccc1)CCCN1CCC2(CC1)NCc1ccccc12
- Ki [1]: > 10000 nM

Structure (SMILES): c1ccc(CN2CCC[C@@H]2COCCCN2CCC3(CC2)OCc2ccccc23)cc1
- Ki [1]: 158 nM
